# From PubChem
# The list is not random: actives were taken first. Their share in the collection is about 2.1%.
# MT stabilizer: microtubule stabilizers in HeLa cells, primary screen, imaging, high-content imaging | HeLa tubulin immunostaining HCS, 24 h; share of cells brighter than vehicle mean+2SD | % tubulin-high responders, % at 10 µM | 200,000 compounds, 0.83% hits;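 active means plate Z-score above 3 for both tubulin-high and condensed-nucleus cell shares, with cell loss under 80%, at 10 µM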;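 further: anti alpha tubulin signal scored within the nucleus-defined area of each cell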
# IEC-6 tox: cytotoxicity in IEC-6 intestinal epithelial cells, primary screen, cytotoxicity control for KLF5 inhibitor project, cell-based, luminescence. IEC-6 cytotoxicity, luminescence viability. inhibition, % at 5 µM. 290,000 compounds, 0.78% hits
# bCat nuc transl: modulators of beta-catenin nuclear translocation, primary screen, imaging, HeLa cells, immunofluorescence, high-content | AID 1665, 2009 | 190,000 compounds, 0.3% hits | nuclear translocation activity, % at 5 µM;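 active means nuclear translocation activity above 50% at 5 µM, with a well cell count of 50 or more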;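 further: per-cell ratio of nuclear to cytoplasmic median beta-catenin stain intensity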
#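 Test system: human HeLa cell line; Doses: 5 µM primary, 0.02–20 µM confirmation; Incubation: 24 h compound exposure, 37°C; Detection: beta-catenin immunofluorescence imaging with DAPI; Read-out: beta-catenin nuclear/cytoplasmic ratio, % activation.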
# BaF3 parental: parental Ba/F3 cell viability inhibition, counter-screen for JAK2V617F inhibitor project, murine pro-B, CellTiter-Glo luminescence. AID 1486, 2009. 220,000 compounds, 1.1% hits. CellTiter-Glo ATP luminescence. inhibition, % at 5.6 µM;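 active means inhibition above a per-campaign cutoff, the mean inhibition of all tested compounds plus 3 SD, cut at about 27% in these data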
# KLF5 inh: KLF5 expression inhibitors, primary screen, DLD-1 cells, luminescence; DLD-1 KLF5 promoter-luciferase reporter; inhibition, % at 5 µM; 290,000 compounds, 0.23% hits; AID 1700, 2009;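 active means inhibition above a per-plate limit of that plate's mean compound inhibition plus 3 SD, cut at about 60% in these data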;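 further: higher means less KLF5 promoter-driven luciferase light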
# Ba/F3 V617F tox: reduced viability of JAK2V617F-dependent Ba/F3 cells, primary screen, JAK2V617F inhibitor project, cell-based, Ba/F3 EpoR-JAK2V617F, luminescence; ATP luminescence; inhibition, % at 5.6 µM; 220,000 compounds, 1.1% hits; AID 1446, 2008;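 active means inhibition above the campaign mean plus 3 SD over all tested compounds, cut at about 24% in these data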;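 further: cytokine-independent growth of Ba/F3 cells driven by EpoR plus mutant JAK2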
# IEC-6 cytotox cf: cytotoxic compounds in IEC-6 epithelial cells, confirmation, cytotoxicity control, cell-based, luminescence; shares compounds with IEC-6 tox; IEC-6 rat intestinal epithelial viability; inhibition, % at 5 µM; 1,900 compounds, 63% hits; AID 1907, 2009
# Numbers stand for hits; i = inactive; nt = not tested or not shown. Unless noted, no stated cut-off is given here; in the data, active means inhibition above about 22%; inactive means the rest.
SMILES,MT stabilizer,IEC-6 tox,bCat nuc transl,BaF3 parental,KLF5 inh,Ba/F3 V617F tox,IEC-6 cytotox cf
O=C(O)CCNc1ccc(NCCC(=O)O)c2c1C(=O)c1ccccc1C2=O,nt,24.0,nt,nt,i,nt,i
Brc1ccc(-c2csc(-c3c[nH]c4ccccc34)n2)cc1,i,i,i,i,i,i,nt
COc1ccc([N+](=O)[O-])cc1Nc1c2ccccc2nc2ccccc12,nt,79,nt,nt,66,nt,72
CC(=O)N1CCN(c2ccc(NC(=O)c3ccc([N+](=O)[O-])o3)cc2Cl)CC1,nt,101,nt,nt,i,nt,48
CCC(=O)NC(c1ccc(C)cc1)c1cc([N+](=O)[O-])c2cccnc2c1O (centres undefined),i,i,i,i,i,i,nt
CCOC(=O)c1[nH]c(C)c(C(=O)c2cc(F)ccc2F)c1C,i,87.7,55.3,78.0,i,63.0,64.6
CCOC(=O)C1CCN(S(=O)(=O)c2cccc3nonc23)CC1,i,i,i,i,i,i,nt
CC(C)CNC(=O)NC(=O)COC(=O)c1cc(F)cc(F)c1,i,i,i,i,i,i,nt
CCN(CC)CCSc1nnc2c3cc(F)ccc3n(Cc3ccccc3)c2n1,nt,i,nt,nt,i,nt,nt
O=C(CN(C(=O)CCC(=O)Nc1nccs1)C1CCCC1)NCc1ccc2c(c1)OCO2,i,i,i,i,i,i,nt
COc1cccc(-c2nnc3sc(-c4ccccc4)nn23)c1,i,i,i,i,i,i,nt
O=C(NCc1cccnc1)c1ccc(NC(=O)c2cccc([N+](=O)[O-])c2)cc1,i,75,i,i,i,i,i
COC(=O)c1ccc(NC(=O)c2nc(S(=O)(=O)Cc3cccc(C)c3)ncc2Cl)cc1,nt,43,nt,nt,i,nt,i
O=C(CCl)N1CCCC1c1ccc2c(c1)OCCO2 (centres undefined),nt,78,nt,nt,i,nt,24
N=c1ccn2c(n1)O[C@H]1[C@H](O)[C@@H](CO)O[C@H]12,nt,91.6,nt,nt,i,nt,74.2
COc1ccc(-c2csc(-c3ccc(O)cc3)n2)cc1,nt,50,i,47,i,64,44
CCN(CC)CCNC(=O)c1ccc(NC(=O)COc2ccccc2F)cc1,i,i,i,i,i,i,nt
CC1(C)CC(N2CCCCC2)=CC(=[N+]2CCCCC2)C1,i,23.4,i,67.9,i,84.4,25.3
O=C(/C=C/c1ccco1)OCc1nnc(-c2ccc(Cl)cc2)o1,i,i,i,i,i,i,nt
O=C(Nc1cccc(NC(=O)c2ccc([N+](=O)[O-])o2)c1)c1ccco1,nt,99,nt,nt,i,nt,35
Cc1nnc(N/N=C/c2ccccc2O)n1N,i,101.6,i,i,i,i,i
COC(=O)C(NC(=O)c1ccco1)(Nc1cc(C)ccn1)C(F)(F)F (centres undefined),i,52.0,i,i,i,i,i
Cc1nsc2nc3c(F)c(F)c(F)c(F)c3cc12,nt,29.4,nt,nt,i,nt,i
COc1ccccc1NC(=O)CSc1nnc(C2CCCCC2)n1N,nt,i,nt,nt,i,nt,nt
CCC(=O)N1CCN(c2ccc(NC(=O)c3ccc([N+](=O)[O-])o3)cc2Cl)CC1,i,67,i,60,i,88,63
SMILES,MT stabilizer,IEC-6 tox,bCat nuc transl,BaF3 parental,KLF5 inh,Ba/F3 V617F tox,IEC-6 cytotox cf
COc1cccc(N2C(N)=NC(N)=NC2(C)C)c1,i,54.1,i,92.9,i,94.5,41.8
C/C(=N/Nc1ccc([N+](=O)[O-])cc1)c1ccc(C)cc1C,i,i,i,i,i,i,nt
CC(=O)c1sc2nc(=O)c(C)nn2c1C,i,i,i,i,i,i,nt
O=C(NC(=S)NCc1ccco1)c1ccccc1[N+](=O)[O-],nt,i,nt,nt,i,nt,nt
COc1cc(/C=C/c2noc(-c3ccccc3O)n2)cc(OC)c1OC,i,i,i,i,i,i,nt
Nc1ncnc(N)c1N=Nc1ccccc1,nt,35.6,nt,nt,i,nt,i
COc1cccc(NC(=O)[C@@H](NC(=O)N2CCn3c2nc2ccccc23)C(C)C)c1,nt,i,nt,nt,i,nt,nt
O=C(Nc1ccc(N2CCOCC2)cc1)Nc1ccc2nc(-c3ccco3)c(-c3ccco3)nc2c1,i,23.0,i,i,i,i,36.8
Cc1oc(-c2ccccc2Cl)nc1CN1CCCCC1c1cccnc1 (centres undefined),nt,i,i,i,i,i,nt
CS(=O)(=O)c1ncc(Cl)c(C(=O)Nc2ccc3ccccc3c2)n1,i,24,i,52,i,83,i
CCNC(=S)NNc1nc(N2CCCCC2)nc(N2CCOCC2)n1,i,i,i,i,i,i,nt
c1ccc(-n2ncc3c(NCCCN4CCOCC4)ncnc32)cc1,i,i,i,i,i,i,nt
COc1cccc(NC(=O)CSC2=C(C#N)C(c3ccco3)C3=C(CCCC3=O)N2)c1 (centres undefined),i,50.0,i,75.8,i,67.4,i
O=C(c1ccc(Cl)cc1)C(CN1CCCC1)c1ccccc1 (centres undefined),nt,i,nt,nt,i,nt,nt
CCOC(=O)N1CCN(C(=O)c2ccc(CS(=O)Cc3ccc(C)cc3)o2)CC1 (centres undefined),nt,i,nt,nt,i,nt,nt
CC(C)CCOc1ccc(/C=C2\CCn3c2nc2cc(C(=O)O)ccc2c3=O)cc1,i,i,i,i,i,i,nt
CCOC(=O)N1CCN(C(=O)c2ccccc2-c2ccccc2)CC1,32,40,i,47,i,53,35
COc1ccc(N=C2NC(=O)/C(=C\c3ccco3)S2)cc1,i,i,i,i,i,i,nt
Cc1ccc(NC(=O)c2nc(S(=O)(=O)Cc3ccccc3C)ncc2Cl)cc1C,nt,31.2,nt,nt,i,nt,i
COc1ccc(-n2c(SCC(=O)Nc3ccc(C(=O)O)cc3)nnc2-c2ccccc2)cc1OC,nt,i,nt,nt,i,nt,nt
O=[N+]([O-])c1cccc(-c2cc3cccc[n+]3cc2-c2cccc([N+](=O)[O-])c2)c1,i,i,nt,i,i,i,nt
O=C(OCC1OC2C(Oc3nc(=O)ccn32)C1O)c1ccccc1 (centres undefined),i,i,i,i,i,i,nt
O=C(NC1CCC(O)CC1)c1cccc2cccnc12 (centres undefined),nt,i,nt,nt,i,nt,nt
CCOC(=O)c1sc(NC(=O)CCc2ccccc2)nc1C,nt,54.2,nt,nt,i,nt,22.5
CCOc1cc(N2CCOCC2)c(OCC)cc1NC(=O)c1cccc(N(C)C)c1,i,i,i,i,i,i,nt
SMILES,MT stabilizer,IEC-6 tox,bCat nuc transl,BaF3 parental,KLF5 inh,Ba/F3 V617F tox,IEC-6 cytotox cf
O=C(NCc1ccccc1)c1nc(S(=O)(=O)Cc2ccccc2)ncc1Cl,nt,52,nt,nt,i,nt,24
CC(C)n1c(C(=O)OCC(=O)NCc2ccc3c(c2)OCO3)cc2occc21,i,i,i,i,i,i,nt
Cc1[nH]nc(Nc2ccc(C(C)C)cc2)c1[N+](=O)[O-],nt,40,i,i,i,i,23
COC(=O)c1c(NC(=O)c2ccc([N+](=O)[O-])o2)sc2c1CCN(C(C)C)C2,nt,96,nt,nt,i,nt,60
O=C(Nc1ccc(F)cc1)c1oc2ccccc2c1NC(=O)C1CC1,nt,i,nt,nt,i,nt,nt
O=C(NC1CCN(c2ncccn2)CC1)c1c(F)cccc1F,nt,i,nt,nt,i,nt,nt
Cc1[nH]n(-c2ccccc2)c(=O)c1/C=N/NC(=O)c1ccccc1F,nt,30,nt,nt,i,nt,i
O=C(Cn1cnc2scc(-c3ccccc3)c2c1=O)NCc1ccco1,i,i,i,i,i,i,nt
